Source: ChEMBL document CHEMBL4477201, “Imidazopyridine and Pyrazolopiperidine Derivatives as Novel Inhibitors of Serine Palmitoyl Transferase” (J Med Chem, 2016)
The source made the active and inactive calls. The rule behind the calls is not given here.

What was measured:
[1] = target: T1, Serine palmitoyltransferase 1 (Homo sapiens, UniProt O15269); assay: Inhibition of human SPT1 expressed in microsomes of HEK293 cells incubated for 1hr by LC/MS analysis
T1 sequence (O15269 whole entry): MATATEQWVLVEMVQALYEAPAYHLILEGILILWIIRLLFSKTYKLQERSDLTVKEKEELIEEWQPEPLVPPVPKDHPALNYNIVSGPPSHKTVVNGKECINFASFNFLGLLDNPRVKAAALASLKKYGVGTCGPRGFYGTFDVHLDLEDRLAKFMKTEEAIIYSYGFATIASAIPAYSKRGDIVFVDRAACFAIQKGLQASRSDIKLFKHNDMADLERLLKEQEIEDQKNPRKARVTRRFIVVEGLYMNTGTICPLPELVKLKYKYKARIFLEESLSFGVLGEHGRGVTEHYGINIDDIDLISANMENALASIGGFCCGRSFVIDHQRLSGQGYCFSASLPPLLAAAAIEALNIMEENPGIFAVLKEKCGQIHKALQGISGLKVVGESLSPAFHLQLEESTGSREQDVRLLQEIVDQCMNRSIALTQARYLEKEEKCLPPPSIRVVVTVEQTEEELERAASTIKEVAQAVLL
Summary of the method: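 SPT source was a microsomal fraction from HEK293 cells, with serine and palmitoyl coenzyme A as substrates. Formation of 3-ketodeoxysphinganine quantified by LC/MS. Inhibition determined at 10 concentrations per compound to give IC50.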

[2] = target: T2, Serine palmitoyltransferase 1 (Homo sapiens) (UniProt O15269); assay: (§1) Inhibition of SPT1 in human MCF7 cells assessed as suppression of 14C-serine incorporation into ceramide incubated for 2 hrs in presence of 4-HPR; type: cell-based
T2 sequence (whole entry): T1 sequence (O15269 whole entry)
Summary of the method: (§2)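 Human MCF-7 cells incubated 2 h with a range of compound concentrations or DMSO control media. Medium contained 14C-serine plus 25 uM 4-HPR to activate SPT. 14C-serine-labeled ceramide products quantified to give EC50.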

[3] = target: T1, Serine palmitoyltransferase 1; assay: as §1; type: cell-based; summary of the method: as §2
[4] = Toxicity in diet-induced obese C57Bl/6 mouse assessed as decrease in food intake at 25 mg/kg, po qd for 4 weeks; type: organism-based; settings: in vivo, 672 h
Summary of the method: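 Food intake monitored in DIO mice during 4 weeks of daily oral dosing.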

[5] = Fraction unbound in rat; type: ADME
[6] = Lipophilicity, log P of compound; type: physicochemical; settings: octanol/water
[7] = Drug uptake in diet-induced obese C57Bl/6 mouse liver at 1 mg/kg, po qd for 4 weeks measured 6 hrs post last dose; type: ADME, organism-based; settings: read-out: Drug uptake
Summary of the method: (§3)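 Male DIO mice dosed orally for 4 weeks. Sacrificed 6 h after the last dose. Compound measured in serum (ng/mL) and liver (ng/g), and the liver:serum ratio calculated.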

[8] = AUC (0 to 24 hrs) in Sprague-Dawley rat at 1 mg/kg, iv; type: ADME, organism-based; parameters: time < 24 hr, dose 1 mg/kg, route intravenous; settings: in vivo
Summary of the method: (§4)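 Single dose to fasted male Sprague Dawley rats, IV at 1 mg/kg or oral at 3 mg/kg. Plasma levels followed to derive AUC0-24hr, Cmax, half-life, Vdss and oral bioavailability.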

[9] = Half life in Sprague-Dawley rat at 1 mg/kg, iv; type: ADME, organism-based; settings: in vivo; summary of the method: as §4
[10] = Volume of distribution at steady state in Sprague-Dawley rat at 1 mg/kg, iv; type: ADME, organism-based; settings: in vivo, read-out: Vdss; summary of the method: as §4
[11] = AUC (0 to 24 hrs) in Sprague-Dawley rat at 3 mg/kg,po; type: ADME, organism-based; parameters: time < 24 hr, dose 3 mg/kg, route oral; settings: in vivo; summary of the method: as §4
[12] = Cmax in Sprague-Dawley rat at 3 mg/kg,po; type: ADME, organism-based; parameters: dose 3 mg/kg, route oral; settings: in vivo; summary of the method: as §4
[13] = Half life in Sprague-Dawley rat at 3 mg/kg,po; type: ADME, organism-based; settings: in vivo; summary of the method: as §4
[14] = Oral bioavailability in Sprague-Dawley rat at 3 mg/kg; type: ADME, organism-based; settings: in vivo; summary of the method: as §4
[15] = test system: Mus musculus; assay: Reduction in total plasma ceramide level in C57BL6 mouse administered through gavage after 6 hrs by mass spectrometry relative to vehicle-treated control; type: functional
Summary of the method: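 Normal C57bl6 mice given a single oral dose at six dose levels, n=3 per group. Plasma collected 6 h post dose. C16:0, C20:0, C22:0, C24:0 and C24:1 ceramides measured by mass spectrometry and summed; total reduction calculated versus vehicle. ED50 derived from the dose-response; mean ± SEM.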

[16] = test system: Rattus norvegicus; assay: Reduction in vLDL level in cholic acid/cholesterol-fed Sprague-Dawley rat model of dyslipidemia at 1 to 60 mg/kg administered bid through oral gavage measured after 1 week by FPLC analysis relative to vehicle-treated control; type: functional, organism-based
Summary of the method: (§5)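 Sprague Dawley rats fed a cholic acid/cholesterol diet for 14 days, then dosed orally BID for 7 days at five dose levels, n=6. Serum ceramides and VLDL and HDL cholesterol compared with vehicle (dose 0). Mean ± SEM; Dunnett's test, p<0.05.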

[17] = test system: Rattus norvegicus; assay: Reduction in total plasma ceramide level in cholic acid/cholesterol-fed Sprague-Dawley rat model of dyslipidemia at 10 to 60 mg/kg administered bid through oral gavage measured after 1 week by FPLC analysis relative to vehicle-treated control; type: functional, organism-based; summary of the method: as §5
[18] = Toxicity in rat assessed as induction of gastric enteropathy during 14 days toxicology study; settings: in vivo, 336 h
[19] = test system: Mus musculus; assay: Reduction in serum insulin in diet-induced obese C57BL6 mouse at 25 mg/kg, po qd for 4 weeks by oral glucose tolerance test relative to lean control; type: functional, organism-based
Summary of the method: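 After 4 weeks of oral dosing, DIO mice underwent an oral glucose tolerance test. Insulin and glucose AUC compared with lean mice; trend assessed by ANOVA trend analysis.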

[20] = Drug uptake in diet-induced obese C57Bl/6 mouse serum at 1 mg/kg, po qd for 4 weeks measured 6 hrs post last dose; type: ADME, organism-based; settings: read-out: Drug uptake; summary of the method: as §3
[21] = Drug uptake in diet-induced obese C57Bl/6 mouse serum at 3 mg/kg, po qd for 4 weeks measured 6 hrs post last dose; type: ADME, organism-based; settings: read-out: Drug uptake; summary of the method: as §3
[22] = Drug uptake in diet-induced obese C57Bl/6 mouse serum at 10 mg/kg, po qd for 4 weeks measured 6 hrs post last dose; type: ADME, organism-based; settings: read-out: Drug uptake; summary of the method: as §3
[23] = Drug uptake in diet-induced obese C57Bl/6 mouse liver at 3 mg/kg, po qd for 4 weeks measured 6 hrs post last dose; type: ADME, organism-based; settings: read-out: Drug uptake; summary of the method: as §3
[24] = Drug uptake in diet-induced obese C57Bl/6 mouse liver at 10 mg/kg, po qd for 4 weeks measured 6 hrs post last dose; type: ADME, organism-based; settings: read-out: Drug uptake; summary of the method: as §3
[25] = Drug uptake in diet-induced obese C57Bl/6 mouse liver at 0.1 mg/kg, po qd for 4 weeks measured 6 hrs post last dose; type: ADME, organism-based; settings: read-out: Drug uptake; summary of the method: as §3
[26] = Drug uptake in diet-induced obese C57Bl/6 mouse liver at 25 mg/kg, po qd for 4 weeks measured 6 hrs post last dose; type: ADME, organism-based; settings: read-out: Drug uptake; summary of the method: as §3
[27] = Ratio of drug uptake in diet-induced obese C57Bl/6 mouse liver to serum at 1 mg/kg, po qd for 4 weeks measured 6 hrs post last dose; type: ADME, organism-based; summary of the method: as §3
[28] = Ratio of drug uptake in diet-induced obese C57Bl/6 mouse liver to serum at 10 mg/kg, po qd for 4 weeks measured 6 hrs post last dose; type: ADME, organism-based; summary of the method: as §3
[29] = Ratio of drug uptake in diet-induced obese C57Bl/6 mouse liver to serum at 0.1 mg/kg, po qd for 4 weeks measured 6 hrs post last dose; type: ADME, organism-based; settings: other tissue; summary of the method: as §3
[30] = Ratio of drug uptake in diet-induced obese C57Bl/6 mouse liver to serum at 25 mg/kg, po qd for 4 weeks measured 6 hrs post last dose; type: ADME, organism-based; summary of the method: as §3

CCCCCCC(=O)N1CCc2c(c(-c3ccc(C(C)(C)C(=O)O)cc3)nn2C)C1
IC50 [1]: 63.9 nM | inhibition [2]: Dose-dependent effect | EC50 [3]: 4220 nM | Activity [4]: Toxic | fraction unbound [5]: 0.02 | logP [6]: 4.66 | concentration at 6 h [7]: 61200 ng/g | AUC(0-t) at 24 h [8]: 190 ng·h/mL | half-life [9]: 5.17 h | Vd [10]: 8.33 L/kg | AUC(0-t) at 24 h [11]: 155 ng·h/mL | Cmax [12]: 16.3 ng/mL | half-life [13]: 7.65 h | bioavailability [14]: 33% | Activity [15]: Dose-dependent effect | ED50 ([15]; C57BL6, po): 8.8 mg/kg | Activity [16]: inactive | Activity [17]: Active | Activity [18]: Toxic | Activity [19]: Active | concentration at 6 h [20]: 141 ng/mL | concentration at 6 h [21]: 665 ng/mL | concentration at 6 h [22]: 855 ng/mL | concentration at 6 h [23]: 83800 ng/g | concentration at 6 h [24]: 130000 ng/g | concentration at 6 h [25]: 26500 ng/g | concentration at 6 h [26]: 119000 ng/g | Kp at 6 h [27]: 434 | Kp at 6 h [28]: 152 | Ratio [29]: 5292 | Kp at 6 h [30]: 99
